# Measurements published in ChEMBL document CHEMBL3763021 (Eur J Med Chem, 2016).
# pIC50: −log10 of the molar value.
# Key:
# [1] = Inhibition of Sonic-induced hedgehog signalling in mouse NIH3T3 cells after 48 hrs by Gli-luciferase reporter assay; assay type: cell-based; details: NIH3T3, 48 h
# Outline: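 NIH3T3 cells stably carrying a Gli-luciferase reporter were kept in DMEM with 10% FBS and 1 µg/mL puromycin, then seeded at 2×10^4 cells/well overnight at 37 °C. Compounds at 0.05–300 nM (8 concentrations) were added in medium with 0.5% FBS and 0.7 µg/mL Sonic Hh agonist, n=4 wells, for 48 h. Readout was the Firefly/Renilla luciferase ratio in lysates.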
# [2] = Clearance in Sprague-Dawley rat at 5 mg/kg, po by LC/MS/MS analysis; assay type: ADME, organism-based; details: in vivo
# Outline: (§1)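 Male SD rats, 180–240 g, 3 per compound; single dose of 1 mg/kg iv or 5 mg/kg po, dosing volume 5 mL/kg. Blood was sampled from 2 min to 24 h and centrifuged at 4 °C. Plasma underwent protein precipitation, then LC/MS/MS in SRM mode with an internal standard. Parameters were derived by noncompartmental analysis.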
# [3] = AUC (0 to t) in Sprague-Dawley rat at 1 mg/kg, iv by LC/MS/MS analysis; assay type: ADME, organism-based; details: in vivo
# Outline: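 Male SD rats, 3 per compound, 180–240 g, single iv dose at 1 mg/kg, dosing volume 5 mL/kg. Blood sampled at 2, 5, 15, 30 min and 1, 2, 4, 6, 8, 10, 24 h, then centrifuged at 4 °C. Plasma protein-precipitated and analysed by LC/MS/MS in SRM mode with internal standard. AUC(0-t) obtained by noncompartmental analysis.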
# [4] = Cmax in Sprague-Dawley rat at 1 mg/kg, iv by LC/MS/MS analysis; assay type: ADME, organism-based; design: dose 1 mg/kg, route intravenous; details: in vivo; outline: as §1
# [5] = Apparent volume of distribution in Sprague-Dawley rat at 1 mg/kg, iv by LC/MS/MS analysis; details: in vivo
# [6] = Half life in Sprague-Dawley rat at 5 mg/kg, po by LC/MS/MS analysis; assay type: ADME, organism-based; details: in vivo; outline: as §1
# Rattus norvegicus = test: Apparent volume of distribution in Sprague-Dawley rat at 5 mg/kg, po by LC/MS/MS analysis; details: in vivo
# [7] = Mean resident time (0 to t) in Sprague-Dawley rat at 5 mg/kg, po by LC/MS/MS analysis; assay type: ADME, organism-based; details: in vivo; outline: as §1
# [8] = Cmax in Sprague-Dawley rat at 5 mg/kg, po by LC/MS/MS analysis; assay type: ADME, organism-based; design: dose 5 mg/kg, route oral; details: in vivo; outline: as §1
# [9] = Half life in Sprague-Dawley rat at 1 mg/kg, iv by LC/MS/MS analysis; assay type: ADME, organism-based; details: in vivo; outline: as §1
# [10] = Clearance in Sprague-Dawley rat at 1 mg/kg, iv by LC/MS/MS analysis; assay type: ADME, organism-based; details: in vivo; outline: as §1
# [11] = Mean resident time (0 to t) in Sprague-Dawley rat at 1 mg/kg, iv by LC/MS/MS analysis; assay type: ADME, organism-based; details: in vivo; outline: as §1
# [12] = AUC (0 to t) in Sprague-Dawley rat at 5 mg/kg, po by LC/MS/MS analysis; assay type: ADME, organism-based; details: in vivo; outline: as §1
# [13] = Oral bioavailability in Sprague-Dawley rat at 5 mg/kg; assay type: ADME, organism-based; details: in vivo; outline: as §1
# LS174T [14] = test: Antitumor activity against human LS174T cells xenografted in BALB/C mouse assessed as tumor weight inhibition at 75 mg/kg, qd administered for 10 days measured twice per week; assay type: functional; details: 240 h, read-out: TGI
# Outline: (§2)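 Male BALB/c nude mice, 18–20 g, kept under SPF conditions. LS-174T cells at 2.5×10^7 cells/mL were injected s.c. into the right flank, and tumors were grown to about 100 mm3. Mice were randomized, n=6 treated and n=9 vehicle. Oral dosing ran qd or bid for 10 days; vehicle controls got the same volume of solvent. Tumor volume = length×width²/2, measured twice weekly. IR = (control − treated)/control for tumor weight or volume at day 10.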
# LS174T [15] = test: Antitumor activity against human LS174T cells xenografted in BALB/C mouse assessed as tumor volume inhibition at 150 mg/kg, qd administered for 10 days measured twice per week; assay type: functional; details: 240 h, read-out: TGI; outline: as §2
# Mus musculus [16] = test: Toxicity in BALB/C mouse xenografted with human LS174T cells assessed as loss of body weight at 75 mg/kg, bid administered for 10 days measured twice per week; assay type: organism-based; details: in vivo, 240 h
# Outline: (§3)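 Male BALB/C nude mice (18–20 g) kept under SPF conditions. LS-174T cells at 2.5×10^7 cells/mL injected subcutaneously into the right flank. Once tumors reached about 100 mm3, mice were randomized to groups of 6 (vehicle group n = 9) and dosed orally once or twice daily for 10 days. Controls received solvent. Body weight and tumor volume were measured twice weekly and deaths recorded.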
# LS174T [17] = test: Antitumor activity against human LS174T cells xenografted in BALB/C mouse assessed as tumor volume inhibition at 75 mg/kg, bid administered for 10 days measured twice per week; details: 240 h, read-out: TGI
# [18] = Antiproliferative activity against human BxPC3 cells after 72 hrs by CellTiter-Glo luminescent cell viability assay; assay type: functional, cell-based; details: BXPC-3, 72 h
# Outline: (§4)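 Cells were grown in DMEM with 10% FBS, seeded at a density suited to each line, and left 24 h at 37 °C. Compounds were prepared in DMSO, diluted in medium over a concentration series starting at 100 µM, and applied for 72 h. CellTiter-Glo reagent was added for 30 min at room temperature before reading luminescence. IC50 came from four-parameter curve fitting.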
# LS174T [19] = test: Antitumor activity against human LS174T cells xenografted in BALB/C mouse assessed as tumor volume inhibition at 75 mg/kg, qd administered for 10 days measured twice per week; assay type: functional; details: 240 h, read-out: TGI; outline: as §2
# Mus musculus [20] = test: Toxicity in BALB/C mouse xenografted with human LS174T cells assessed as loss of body weight at 37.5 to 150 mg/kg, qd administered for 10 days measured twice per week; assay type: organism-based; details: in vivo, 240 h; outline: as §3
# LS174T [21] = test: Antitumor activity against human LS174T cells xenografted in BALB/C mouse assessed as tumor weight inhibition at 75 mg/kg, bid administered for 10 days measured twice per week; assay type: functional; details: 240 h, read-out: TGI; outline: as §2
# LS174T [22] = test: Antitumor activity against human LS174T cells xenografted in BALB/C mouse assessed as tumor volume inhibition at 37.5 mg/kg, qd administered for 10 days measured twice per week; assay type: functional; details: 240 h, read-out: TGI; outline: as §2
# LS174T [23] = test: Antitumor activity against human LS174T cells xenografted in BALB/C mouse assessed as tumor weight inhibition at 37.5 mg/kg, qd administered for 10 days measured twice per week; assay type: functional; details: 240 h, read-out: TGI; outline: as §2
# LS174T [24] = test: Antitumor activity against human LS174T cells xenografted in BALB/C mouse assessed as tumor weight inhibition at 150 mg/kg, qd administered for 10 days measured twice per week; assay type: functional; details: 240 h, read-out: TGI; outline: as §2
# [25] = Antiproliferative activity against human PC3 cells after 72 hrs by CellTiter-Glo luminescent cell viability assay; assay type: functional, cell-based; details: PC-3, 72 h; outline: as §4
# Mus musculus [26] = test: Toxicity in BALB/C mouse xenografted with human LS174T cells assessed as mortality at 75 mg/kg, bid administered for 10 days; assay type: organism-based; details: in vivo, 240 h; outline: as §3
# Mus musculus [27] = test: Toxicity in BALB/C mouse xenografted with human LS174T cells assessed as mortality at 37.5 to 150 mg/kg, qd administered for 10 days; assay type: organism-based; details: in vivo, 240 h; outline: as §3
# LS174T [28] = test: Antiproliferative activity against human LS174T cells after 72 hrs by CellTiter-Glo luminescent cell viability assay; assay type: functional, cell-based; outline: as §4
SMILES,pIC50 [1],CL/F [2] [L/h/kg],AUC(0-t) [3] [µg·h/mL],Cmax [4] [µg/mL],Vd [5] [L/kg],half-life [6] [h],Vd(app) (Rattus norvegicus) [L/kg],MRT last [7] [h],Cmax [8] [µg/mL],half-life [9] [h],clearance [10] [L/h/kg],MRT last [11] [h],AUC(0-t) [12] [µg·h/mL],other results
Cc1ccc(CN2CCOCC2)cc1NC(=O)c1ccc(Nc2ncc(F)c(-c3ccc(OC(F)(F)F)cc3)n2)cn1,8.94,4.85,1.89,3.14,6.28,7.24,50.45546,7.74,0.0866,8.85,0.502,4.23,0.923,–
Cc1c(C(=O)Nc2ccc(N3C[C@@H](C)O[C@@H](C)C3)nc2)cccc1-c1ccc(OC(F)(F)F)cc1 [SONIDEGIB],8.26,0.583,2.2,1.93,0.955,4.01,3.40593,5.4,1.4,1.43,0.461,1.58,8.83,bioavailability [13]: 80.6%
Cc1ccc(CN2CCN(C)CC2)cc1NC(=O)c1ccc(Nc2ncc(F)c(-c3ccc(OC(F)(F)F)cc3)n2)cc1,8.55,–,–,–,–,–,–,–,–,–,–,–,–,–
Cc1ccc(CN2CCOCC2)cc1NC(=O)c1ccc(Nc2ncc(F)c(-c3ccc(OC(F)(F)F)cc3)n2)nc1,9.11,–,0.625,0.77,4.62,–,–,–,–,2.02,1.58,1.98,–,–
Cc1ccc(CN2CCCC2)cc1NC(=O)c1ccc(Nc2ncc(F)c(-c3ccc(OC(F)(F)F)cc3)n2)cc1,8.29,–,–,–,–,–,–,–,–,–,–,–,–,–
Cc1ccc(CN2CCOCC2)cc1NC(=O)c1ccc(Nc2nccc(-c3ccc(OC(F)(F)F)cc3)n2)cc1,9.05,0.74,2.44,1.2,2.87,6.68,7.12872,6.98,0.635,4.96,0.401,4.22,6.22,inhibition in vivo at 75 mg/kg (LS174T [14]): 9.9%; inhibition in vivo at 150 mg/kg (LS174T [15]): 38.9%; Activity (Mus musculus [16]): Non-toxic; inhibition in vivo at 75 mg/kg (LS174T [17]): 42.9%; pIC50 [18]: 4.45; inhibition in vivo at 75 mg/kg (LS174T [19]): 23.2%; Activity (Mus musculus [20]): Non-toxic; inhibition in vivo at 75 mg/kg (LS174T [21]): 23.3%; inhibition in vivo at 37.5 mg/kg (LS174T [22]): 33%; inhibition in vivo at 37.5 mg/kg (LS174T [23]): 10.2%; bioavailability [13]: 42%; inhibition in vivo at 150 mg/kg (LS174T [24]): 21.1%; pIC50 [25]: 4.83; Activity (Mus musculus [26]): Non-toxic; Activity (Mus musculus [27]): Non-toxic; pIC50 (LS174T [28]): 4.91
Cc1ccc(CN2CCN(C)CC2)cc1NC(=O)c1ccc(Nc2nccc(-c3ccc(OC(F)(F)F)cc3)n2)cc1,9.01,–,–,–,–,–,–,–,–,–,–,–,–,–
Cc1ccc(CN(C)C)cc1NC(=O)c1ccc(Nc2nccc(-c3ccc(OC(F)(F)F)cc3)n2)cc1,8.52,–,–,–,–,–,–,–,–,–,–,–,–,–
Cc1ccc(CN2CCOCC2)cc1NC(=O)c1ccc(Nc2nccc(-c3ccc(OC(F)(F)F)cc3)n2)cn1,9.16,7.41,–,–,–,5.56,59.60185,4.83,0.137,–,–,–,0.66,–
